Several values for one entry are separate records, joined by “and”; a condition that tells them apart may be missing. Equal entries are not always repeated. Activity calls are given as the source filed them.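 Rule for the calls: active = GFP response vs DMSO above 150% with enough events counted; inconclusive = fewer than 70 events counted for a yeast strain; inactive = the rest.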

The experiment is described as follows: yeast TOR reporter LAP4-GFP retest – cell-based, third cherry pick, flow cytometry, confirmation (AID 504338).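 Note: ratio to plate DMSO wells so 100% equals DMSO level rather than 0%.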 The note with it: S. cerevisiae LAP4-GFP strain, 3 h, at 10 µM, stronger effect = higher value. A digest of the protocol: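 Material: Saccharomyces cerevisiae strain expressing LAP4-GFP fusion protein / Compound: 10 µM, one concentration / Incubation: compound exposure for 3 h at 30 °C / Detection: high-throughput flow cytometry of GFP, single-cell scatter gate / Measure: median GFP fluorescence as percent of plate DMSO-well average / Benchmarks: rapamycin 400 ng/mL high, DMSO low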
On the technique in general: Flow cytometry measures light scatter and fluorescence of single cells or particles in a stream.
In the case of `Cc1cc(C)c2ccc(C(=O)O)nc2c1O`, the GFP response vs DMSO was 107% (inactive).

With `CCC(C)Nc1nc(N)c([N+](=O)[O-])c(Nc2cc(OC)ccc2OC)n1` (centres undefined), the GFP response vs DMSO is 101% (inactive). As for `CN1CCN(C(=O)c2cc(COc3ccc(F)cc3Cl)on2)CC1c1ccccc1` (centres undefined), the GFP response vs DMSO is 103% (inactive). For `Nn1cnc2c(c1=O)C1(CCCCC1)Cc1ccccc1-2`, the GFP response vs DMSO is 97.2% (inactive). With `O=C1c2ccccc2C(=O)c2c1cccc2N(CCO)CCO`, the GFP response vs DMSO was 100% (inactive). With `Nc1nc(NCCOCCO)nc(Nc2cccc(F)c2)c1[N+](=O)[O-]` the figure was 104% (inactive). On to `Cc1cccc(N/C=C/C(=O)c2ccc(Cl)cc2)c1`, for which the GFP response vs DMSO is 110% (inactive).

As to `COc1ccc(OC)c(N/C(C)=C/C(=O)c2ccccc2)c1`, the GFP response vs DMSO was 103% (inactive). Regarding `Cc1cc(C)c2ccc(N)nc2c1O`, the GFP response vs DMSO was 97.2% (inactive). With `COc1cccc(N/C(C)=C/C(=O)c2ccc(Br)cc2)c1`, the GFP response vs DMSO is 103% (inactive). With `CSc1nc(S(C)(=O)=O)nc2[nH]c(=O)[nH]c12` the figure was 104% (inactive). Regarding `COc1cccc(NC(=O)CC(C)=O)c1`, the GFP response vs DMSO was 101% (inactive). For `Cc1ccc(Nc2nc(N)[nH]c(=O)c2N=O)cc1`, the GFP response vs DMSO is 104% (inactive). As to `O=C(Nc1ccccc1)ON=C1c2ccccc2-c2ccccc21`, the GFP response vs DMSO was 106% (inactive). `O=C(O)CCS(=O)(=O)c1nc(-c2cccs2)cc(C(F)(F)F)n1`: the GFP response vs DMSO was 115% (inactive). As to `COc1ccc(-c2cc(C(F)(F)F)nc(S(C)(=O)=O)n2)cc1OC`, the GFP response vs DMSO is 107% (inactive) and 110% (inactive). Then `CCCOCc1ccc(O)c2ncccc12`, with 104% (inactive). Turning to `C=CCNc1ncnc2ccccc12`, the GFP response vs DMSO was 103% (inactive). With `CCC(=O)Nn1cnc2c(c1=O)C1(CCCCC1)Cc1ccccc1-2`, the GFP response vs DMSO is 101% (inactive). Consider `Cc1ccc(C)c(Nc2ncnc(N)c2[N+](=O)[O-])c1`, for which the GFP response vs DMSO is 107% (inactive). With `CC1=CN2C(=N)/C(=C/c3ccco3)C(=O)N=C2S1` the figure was 101% (inactive). As to `COc1ccc(Nc2nc(NN)nc(C)c2[N+](=O)[O-])cc1`, the GFP response vs DMSO is 100% (inactive). Consider `O=C(O)c1ccccc1-c1ccccc1C(=O)Nc1ccc(-c2nc3cc(Cl)ccc3o2)cc1`, for which the GFP response vs DMSO is 104% (inactive).

Turning to `Cc1ccc2nc(-c3ccc(NC(=O)c4cccnc4)cc3)oc2c1`, the GFP response vs DMSO is 103% (inactive). Consider `COc1ccc(NC(=O)ON=C2c3ccccc3-c3ccccc32)cc1`, for which the GFP response vs DMSO was 104% (inactive). As to `C[n+]1cccc2cccc([O-])c21`, the GFP response vs DMSO is 107% (inactive). With `CCc1sc(C(=O)Nc2nc(-c3ccccn3)cs2)cc1C` the figure was 189% (active). For `CCN(CC)C(=O)Oc1cc(=O)n(C)c2ccccc12`, the GFP response vs DMSO is 101% (inactive). `CCCC(=O)Nn1cnc2c(c1=O)C1(CCCCC1)Cc1ccccc1-2`: the GFP response vs DMSO was 103% (inactive). For `O=C(Nc1cccc(Cl)c1)ON=C1c2ccccc2-c2ccccc21`, the GFP response vs DMSO is 107% (inactive). Then `Cn1cccc1C(=O)Nc1nc(-c2ccccn2)cs1`, with 114% (inactive). Then `O=c1cc(C(F)(F)F)[nH]c2c(OC(F)(F)F)cccc12`, with 98.6% (inactive). For the compound `Cn1c(NCCO)nc2c(c1=O)C1(CCCCC1)Cc1ccccc1-2`, the GFP response vs DMSO is 104% (inactive). As to `Nc1cc(C(=O)O)c(N)c2c1C(=O)c1ccccc1C2=O`, the GFP response vs DMSO was 106% (inactive). Then `COc1ccccc1-c1cc(C(F)(F)F)nc(S(=O)(=O)CCCC(=O)O)n1`, with 112% (inactive); and `Cc1ccc(-c2cc(C(F)F)nc(S(C)(=O)=O)n2)cc1`, with 114% (inactive). Consider `CCCC(=O)Nn1cnc2c(c1=O)C1(CCCC1)Cc1ccccc1-2`, for which the GFP response vs DMSO was 103% (inactive). With `CNc1cccc2c1C(=O)c1ccccc1C2=O`, the GFP response vs DMSO was 107% (inactive). As to `Nc1ccc(O)c2c1C(=O)c1ccccc1C2=O`, the GFP response vs DMSO is 98.6% (inactive).

The values above are taken from PubChem BioAssay AID504338 (NMMLSC, 2011).
